# Compound activity deposited in PubChem by several laboratories.
# RAM network inh: inhibitors of the yeast RAM network. inhibition, % at 50 µM. S. cerevisiae dse1pr::URA3 reporter, 5-FOA growth OD615, 2 d; analog-sensitive cbk1-as2 kinase mutant strain. 190,000 tested, 1.8% active;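 active means inhibition above a set limit, 3 SD over mean compound inhibition, cut at about 8.4% in these data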;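 further: inhibition rescues growth on 5-FOA so higher OD means more RAM inhibition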
# BB579 growth dn: yeast BB579 growth reduction in restrictive medium. 140,000 tested, 0.51% active. AID 804. S. cerevisiae BB579 growth, OD615, 48 h. inhibition, % at 10 µM;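 active means inhibition above a set limit, 3 SD over the mean compound inhibition, cut at about 44% in these data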
#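 System: Saccharomyces cerevisiae DeaD strain BB579, replicative lifespan model yeast. Buffer or medium: restrictive glucose-based CSMM-D medium. Doses: one dose, 10 µM compound with 0.25% DMSO. Timing: 4 h preincubation and 48 h exposure at 30 °C. Detection: turbidity as optical density at 615 nm. Benchmarks: amphotericin B 10 µg/mL, positive.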
# Cl transport mod: KCC2 (human) Cl- transport modulation | Q9H2X9 | KCC2 cells, thallium flux FluoZin-2 fluorescence | B-score of Tl+ flux slope (higher = more flux/activation; lower = inhibition) at 10 µM | 190,000 tested, 2.2% active;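 active means thallium flux slope and its plate-corrected score both differing from the plate sample mean at a set confidence after two filtering rounds, in either direction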;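 further: slope of fluorescence scaled to starting intensity during 10 to 20 s after thallium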
# Yeast life ext: extends the lifespan of yeast; S. cerevisiae growth with nicotinamide, OD615; deaD strain in restrictive glucose medium; inhibition of the nicotinamide effect, % at 10 µM; AID 775; 130,000 tested, 0.68% active;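 active means inhibition above a set limit, placed 3 SD over the median of all compounds, cut at about 26% in these data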
#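 System: DeaD-strain S. cerevisiae / Buffer or medium: CSMM-D, restrictive glucose (dextrose) synthetic minimal medium / Probe or stimulus: nicotinamide, 1.5 mM, co-present with compound / Compound: one concentration, 10 µM, DMSO 0.25% / Incubation: 48 h compound exposure at 30 °C, humidified / Technique: optical density (absorbance) at 615 nm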
# WT yeast gro inh: growth inhibition of WT yeast, mitochondrial fusion screen. mitochondrial fusion phenotypic screen, WT strain. inhibition, % at 10 µM. 190,000 tested, 2.1% active. AID 1362; in the data active means inhibition above about 58%; tested in S. cerevisiae
# RAM 5-FOA: RAM network inhibitors in efflux-deficient yeast | 1,200 tested, under 10 active | shares compounds with RAM network inh | S. cerevisiae efflux-deficient reporter strain, 5-FOA growth OD615, 2 days | AID 1305 | max inhibition, %; call rule not given here
# Hits are given with their value; – = inactive; · = no result shown. Rows were chosen to be rich in hits. Some 5.5% of all compounds tested hit in one or more screens of this group.
SMILES,RAM network inh,BB579 growth dn,Cl transport mod,Yeast life ext,WT yeast gro inh,RAM 5-FOA
CCOc1cccc(CNc2ccc(O)cc2)c1OCc1ccccc1Cl,–,–,–,·,–,·
COC(=O)c1cc(NC(=O)C2CCCN(S(=O)(=O)c3c(C)n[nH]c3C)C2)cc(C(=O)OC)c1 (configuration not stated),–,·,–,·,–,·
Cc1ccc(-c2cc3nc(C)cc(C)n3n2)cc1,–,·,–,·,–,·
CCCCSc1nnc([C@H](CC(C)C)NC(=O)OC(C)(C)C)o1,16,–,–,–,–,–
COc1cc(NS(=O)(=O)c2ccc(NC(=S)NC(=O)/C=C/c3ccco3)cc2)ncn1,13.2,·,–,·,–,–
CCOc1ccc(S(=O)(=O)Nc2nc3ccc(OC)cc3s2)cc1,12,–,–,–,–,–
O=C(CNc1ccc2ccccc2c1)N/N=C/c1cc2ccccc2nc1Cl,–,–,–,–,–,·
COc1ccc(CSCC(=O)Nc2ccc(S(=O)(=O)N3CCCCCC3)cc2)cc1,14,–,–,–,–,–
O=C(NC(=S)NCCN1CCOCC1)c1ccc(F)cc1,–,–,–,–,–,·
COc1ccc(NS(=O)(=O)c2cccc(C(=O)N/N=C/c3ccc(O)cc3)c2)cc1,–,·,–,·,–,·
COC(=O)[C@@H]1CCCN1Cc1nc(Cc2ccccc2F)no1,–,·,–,·,–,·
COC(=O)C1=C(C)NC(=S)NC1c1ccco1 (configuration not stated),–,·,–,·,–,·
O=C(O)c1cc(N2N=C(C(F)(F)F)/C(=C/C=C/c3ccco3)C2=O)ccc1Cl,14,·,–,·,–,–
S=C(NCc1ccc2[nH]c3c(c2c1)CCCC3)Nc1ccccc1Cl,–,–,–,–,–,·
O=C(c1cnc(-c2ccc(Cl)cc2)s1)c1ccc(Cl)cc1Cl,15,–,–,–,73,–
N#C/C(=C\c1ccc(-c2ccc(S(=O)(=O)N3CCOCC3)cc2)o1)C(=O)NC1CC1,13,–,–,–,–,–
Cc1ccc(O)c(-c2cc(-c3cccc(Br)c3)n[nH]2)c1,12,·,–,·,–,–
Cc1cccc(CSc2nc3sc(C)c(C)c3c(=O)n2Cc2ccco2)c1,22,–,·,–,–,–
COC(=O)COc1ccc(NS(=O)(=O)c2cccc([N+](=O)[O-])c2)cc1,–,·,–,·,–,·
CNC(=S)N(CCc1ccc(OC)c(OC)c1)Cc1cc2c(C)cc(C)cc2[nH]c1=O,16,–,–,–,–,–
CCN(CC)S(=O)(=O)c1cccc(-c2nnc(SCCOc3ccc(Cl)cc3)o2)c1,15.9,–,–,–,–,–
CCCCN(CCCC)S(=O)(=O)c1ccc(NC(=O)c2cccs2)cc1,16,–,–,–,–,–
O=C(OCC#CCSc1nnc(-c2ccc(Br)cc2)o1)c1cccs1,16,–,–,–,–,–
CCCCc1ccc(-c2csc(/C(C#N)=C\c3ccco3)n2)cc1,15.2,–,–,–,–,–
CC1CCCC(n2c(=S)[nH]c3ccccc3c2=O)C1C (configuration not stated),–,–,29,–,–,·
SMILES,RAM network inh,BB579 growth dn,Cl transport mod,Yeast life ext,WT yeast gro inh,RAM 5-FOA
N#Cc1c(N)nc(SCc2ccccn2)c(C#N)c1-c1cccs1,12,–,–,–,–,–
CCn1c(/C=C/c2c[nH]c3ccccc23)nc2ccccc2c1=O,–,·,–,·,–,·
COc1ccccc1OCC(=O)NNC(=O)C(=O)N1CCCC1,–,–,–,–,–,·
NC(=O)C1CCN(CC(=O)c2c[nH]c3ccc(F)cc23)CC1,–,–,–,–,–,·
COC(=O)c1cc2c(ccn2-c2ccc(F)cc2)n1Cc1cccc(OC)c1,13,–,–,–,–,–
N#CC(=NCc1cccnc1)C1=C(O)c2ccccc2C1=O,·,·,–,·,·,·
CCOc1ccc(N2C(=O)/C(=C\c3ccccc3OC)S(=O)(=O)C2c2cccc([N+](=O)[O-])c2)cc1 (configuration not stated),–,–,–,–,–,·
COc1cc2c(cc1NC(=O)C(C)Sc1ccc(C)cc1)oc1ccccc12 (configuration not stated),13.7,–,·,–,–,–
COc1ccc(C(=O)Nc2cc(OCc3ccccc3)c(Cl)cc2Cl)cc1,15,–,·,–,–,–
